# ChEMBL document CHEMBL4823270, “A first-in-class anticancer dual HDAC2/FAK inhibitors bearing hydroxamates/benzamides capped by pyridinyl-1,2,4-triazoles” (Eur J Med Chem, 2021)
# Legend:
# HCT-116 = assay: Growth inhibition of human HCT-116 cells at 10 uM incubated for 24 hrs by MTT assay relative to control; type: functional; settings: read-out: GI
# Method in brief: (§1)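 Cells seeded at 1 × 10^4 per well, cultured overnight, then exposed to 10 μM compound or DMSO (negative control) for 24 h. After a PBS wash, MTT (2 mg/ml) was added for 4 h at 37°C and formazan dissolved in DMSO. OD read at 570 nm. Growth inhibition = 1 − (OD treated/OD control); at least three independent experiments.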
# HT-29 = assay: Growth inhibition of human HT-29 cells at 10 uM incubated for 24 hrs by MTT assay relative to control; type: functional; settings: read-out: GI; method in brief: as §1
# K562 = assay: Growth inhibition of human K562 cells at 10 uM incubated for 24 hrs by MTT assay relative to control; type: functional; settings: read-out: GI; method in brief: as §1
# KG-1 = assay: Growth inhibition of human KG-1 cells at 10 uM incubated for 24 hrs by MTT assay relative to control; type: functional; settings: KG-1, 24 h; method in brief: as §1
# A498 [1] = assay: Growth inhibition of human A498 cells at 10 uM incubated for 24 hrs by MTT assay relative to control; type: functional; settings: read-out: GI; method in brief: as §1
# CAKI-1 [2] = assay: Growth inhibition of human CAKI-1 cells at 10 uM incubated for 24 hrs by MTT assay relative to control; type: functional; settings: read-out: GI; method in brief: as §1
# A498 [3] = assay: Antiproliferative activity against human A498 cells assessed as cell growth inhibition incubated for 24 hrs by MTT assay; type: functional, cell-based; settings: A498, 24 h
# CAKI-1 [4] = assay: Antiproliferative activity against human CAKI-1 cells assessed as cell growth inhibition incubated for 24 hrs by MTT assay; type: functional, cell-based; settings: CAKI-1, 24 h
# Histone deacetylase 1 = Histone deacetylase 1 (Homo sapiens, UniProt Q13547); assay: Inhibition of human full-length recombinant HDAC1 preincubated for 5 mins followed by HDAC substrate addition and further incubated for 45 mins by fluorescence microplate reader assay
# Histone deacetylase 2 = Histone deacetylase 2 (Homo sapiens, UniProt Q92769); assay: Inhibition of human full-length recombinant HDAC2 preincubated for 5 mins followed by HDAC substrate addition and further incubated for 45 mins by fluorescence microplate reader assay
# Histone deacetylase 3 = Histone deacetylase 3 (Homo sapiens, UniProt O15379); assay: Inhibition of human full-length recombinant HDAC3 preincubated for 5 mins followed by HDAC substrate addition and further incubated for 45 mins by fluorescence microplate reader assay
# [5] = biological target: T1, Protein deacetylase HDAC6 (Homo sapiens, UniProt Q9UBN7); assay: Inhibition of human full-length recombinant HDAC6 preincubated for 5 mins followed by HDAC substrate addition and further incubated for 45 mins by fluorescence microplate reader assay
# T1 sequence (Q9UBN7 whole entry): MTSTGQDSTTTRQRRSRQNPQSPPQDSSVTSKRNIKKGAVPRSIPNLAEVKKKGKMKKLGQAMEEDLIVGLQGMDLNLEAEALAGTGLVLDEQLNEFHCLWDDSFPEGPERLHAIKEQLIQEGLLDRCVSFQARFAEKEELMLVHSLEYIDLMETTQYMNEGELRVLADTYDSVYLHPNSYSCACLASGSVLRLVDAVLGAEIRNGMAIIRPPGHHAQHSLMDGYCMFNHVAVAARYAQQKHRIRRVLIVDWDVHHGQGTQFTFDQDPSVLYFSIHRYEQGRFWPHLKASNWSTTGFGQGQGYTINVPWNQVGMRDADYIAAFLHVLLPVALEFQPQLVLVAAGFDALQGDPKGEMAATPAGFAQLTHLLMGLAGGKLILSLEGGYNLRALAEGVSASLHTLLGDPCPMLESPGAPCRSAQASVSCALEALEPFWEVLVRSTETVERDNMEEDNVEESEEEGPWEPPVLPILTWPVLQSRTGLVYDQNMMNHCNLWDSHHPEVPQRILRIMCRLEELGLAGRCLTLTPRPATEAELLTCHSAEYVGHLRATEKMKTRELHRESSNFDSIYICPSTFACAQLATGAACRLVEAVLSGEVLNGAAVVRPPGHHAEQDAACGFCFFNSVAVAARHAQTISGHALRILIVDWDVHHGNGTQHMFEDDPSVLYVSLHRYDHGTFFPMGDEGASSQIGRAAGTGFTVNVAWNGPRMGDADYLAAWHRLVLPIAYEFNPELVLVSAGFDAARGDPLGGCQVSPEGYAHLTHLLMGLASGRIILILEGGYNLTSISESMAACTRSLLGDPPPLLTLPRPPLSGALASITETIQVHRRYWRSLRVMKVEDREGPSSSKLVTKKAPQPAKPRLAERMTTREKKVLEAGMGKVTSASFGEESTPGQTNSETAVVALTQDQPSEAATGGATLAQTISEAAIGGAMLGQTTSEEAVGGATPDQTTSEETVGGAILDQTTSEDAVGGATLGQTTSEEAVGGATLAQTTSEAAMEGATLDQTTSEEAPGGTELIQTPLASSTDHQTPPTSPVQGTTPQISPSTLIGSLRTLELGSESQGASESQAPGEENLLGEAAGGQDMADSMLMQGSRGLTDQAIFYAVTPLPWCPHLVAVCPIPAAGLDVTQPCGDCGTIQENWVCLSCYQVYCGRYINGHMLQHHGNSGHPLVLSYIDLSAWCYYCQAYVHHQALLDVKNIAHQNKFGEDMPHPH
# Histone deacetylase 8 = biological target: T2, Histone deacetylase 8 (Homo sapiens, UniProt Q9BY41); assay: Inhibition of human full-length recombinant C-terminal His-tagged HDAC8 expressed in baculovirus infected Sf9 insect cells preincubated for 5 mins followed by HDAC substrate addition and further incubated for 45 mins by fluorescence microplate reader assay
# T2 sequence (Q9BY41 whole entry): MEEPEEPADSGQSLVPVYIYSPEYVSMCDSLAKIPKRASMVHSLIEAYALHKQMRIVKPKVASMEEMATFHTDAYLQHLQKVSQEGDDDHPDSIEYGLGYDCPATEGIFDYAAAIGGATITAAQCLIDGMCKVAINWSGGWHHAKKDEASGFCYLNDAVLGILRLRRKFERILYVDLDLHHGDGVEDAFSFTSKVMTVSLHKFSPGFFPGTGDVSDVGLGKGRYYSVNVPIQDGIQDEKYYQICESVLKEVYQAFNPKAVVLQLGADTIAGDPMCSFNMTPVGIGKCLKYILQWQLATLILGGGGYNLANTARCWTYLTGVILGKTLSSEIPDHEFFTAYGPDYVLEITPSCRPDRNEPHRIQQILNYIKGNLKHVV
# Focal adhesion kinase 1 = Focal adhesion kinase 1 (Homo sapiens, UniProt Q05397); assay: Inhibition of FAK (unknown origin) by FRET-based Z'-Lyte assay
# Method in brief: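 Recombinant FAK kinase activity measured with the FRET-based Z'-LYTE format; the same platform was used for a kinase panel (FAK, FLT, FRK, IGF-1R, BTK). IC50 values determined.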
# Sequence of Focal adhesion kinase 1 (Q05397 whole entry): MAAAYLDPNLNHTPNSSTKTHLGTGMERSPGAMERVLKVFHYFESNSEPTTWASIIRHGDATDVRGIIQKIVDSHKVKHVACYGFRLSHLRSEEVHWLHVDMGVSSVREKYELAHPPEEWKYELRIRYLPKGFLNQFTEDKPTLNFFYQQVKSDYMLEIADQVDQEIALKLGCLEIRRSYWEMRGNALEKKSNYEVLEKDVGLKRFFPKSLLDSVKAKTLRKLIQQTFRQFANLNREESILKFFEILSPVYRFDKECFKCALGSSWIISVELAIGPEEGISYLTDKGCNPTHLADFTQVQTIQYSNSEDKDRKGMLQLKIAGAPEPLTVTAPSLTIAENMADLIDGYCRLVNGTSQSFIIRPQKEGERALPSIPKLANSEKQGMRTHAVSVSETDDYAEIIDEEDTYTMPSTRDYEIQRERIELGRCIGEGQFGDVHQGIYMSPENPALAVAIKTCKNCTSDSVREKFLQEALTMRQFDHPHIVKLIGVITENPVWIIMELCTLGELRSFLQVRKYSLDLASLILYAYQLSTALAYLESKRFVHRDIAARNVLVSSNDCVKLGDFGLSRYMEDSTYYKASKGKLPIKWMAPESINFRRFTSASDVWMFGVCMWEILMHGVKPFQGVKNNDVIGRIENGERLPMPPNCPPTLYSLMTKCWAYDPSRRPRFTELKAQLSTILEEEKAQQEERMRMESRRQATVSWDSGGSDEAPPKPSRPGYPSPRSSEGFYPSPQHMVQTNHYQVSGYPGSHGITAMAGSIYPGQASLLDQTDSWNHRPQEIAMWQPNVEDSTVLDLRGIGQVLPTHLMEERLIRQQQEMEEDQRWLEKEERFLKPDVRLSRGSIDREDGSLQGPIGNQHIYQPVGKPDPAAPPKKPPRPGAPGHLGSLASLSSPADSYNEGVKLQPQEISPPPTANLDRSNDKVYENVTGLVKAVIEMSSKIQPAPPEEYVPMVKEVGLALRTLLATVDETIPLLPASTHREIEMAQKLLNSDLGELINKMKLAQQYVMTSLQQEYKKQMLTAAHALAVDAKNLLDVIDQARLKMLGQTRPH
# Sequence of Histone deacetylase 3 (O15379 whole entry): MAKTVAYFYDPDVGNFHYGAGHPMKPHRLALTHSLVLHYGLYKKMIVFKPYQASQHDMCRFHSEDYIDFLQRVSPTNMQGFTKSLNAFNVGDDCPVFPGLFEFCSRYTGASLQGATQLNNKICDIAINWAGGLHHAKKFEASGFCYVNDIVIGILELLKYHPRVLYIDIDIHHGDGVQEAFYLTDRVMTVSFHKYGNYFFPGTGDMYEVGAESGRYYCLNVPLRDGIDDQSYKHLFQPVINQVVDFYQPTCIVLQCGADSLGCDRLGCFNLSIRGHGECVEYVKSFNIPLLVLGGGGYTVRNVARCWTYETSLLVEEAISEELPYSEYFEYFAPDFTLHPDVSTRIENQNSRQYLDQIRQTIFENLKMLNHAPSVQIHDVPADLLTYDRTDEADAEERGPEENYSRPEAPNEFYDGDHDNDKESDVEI
# Sequence of Histone deacetylase 1 (Q13547 whole entry): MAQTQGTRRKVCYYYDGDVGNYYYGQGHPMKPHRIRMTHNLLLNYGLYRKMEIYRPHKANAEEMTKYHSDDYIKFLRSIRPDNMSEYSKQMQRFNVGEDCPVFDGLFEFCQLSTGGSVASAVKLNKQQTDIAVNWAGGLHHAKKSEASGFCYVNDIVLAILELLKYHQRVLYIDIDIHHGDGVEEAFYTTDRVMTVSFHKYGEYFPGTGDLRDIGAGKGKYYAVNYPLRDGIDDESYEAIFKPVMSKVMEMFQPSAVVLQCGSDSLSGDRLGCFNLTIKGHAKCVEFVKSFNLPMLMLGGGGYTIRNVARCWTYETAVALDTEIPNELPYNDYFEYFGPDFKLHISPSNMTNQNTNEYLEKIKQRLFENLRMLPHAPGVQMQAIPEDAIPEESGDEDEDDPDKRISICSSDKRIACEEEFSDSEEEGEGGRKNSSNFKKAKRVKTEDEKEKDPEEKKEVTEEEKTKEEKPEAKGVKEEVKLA
# Sequence of Histone deacetylase 2 (Q92769 whole entry): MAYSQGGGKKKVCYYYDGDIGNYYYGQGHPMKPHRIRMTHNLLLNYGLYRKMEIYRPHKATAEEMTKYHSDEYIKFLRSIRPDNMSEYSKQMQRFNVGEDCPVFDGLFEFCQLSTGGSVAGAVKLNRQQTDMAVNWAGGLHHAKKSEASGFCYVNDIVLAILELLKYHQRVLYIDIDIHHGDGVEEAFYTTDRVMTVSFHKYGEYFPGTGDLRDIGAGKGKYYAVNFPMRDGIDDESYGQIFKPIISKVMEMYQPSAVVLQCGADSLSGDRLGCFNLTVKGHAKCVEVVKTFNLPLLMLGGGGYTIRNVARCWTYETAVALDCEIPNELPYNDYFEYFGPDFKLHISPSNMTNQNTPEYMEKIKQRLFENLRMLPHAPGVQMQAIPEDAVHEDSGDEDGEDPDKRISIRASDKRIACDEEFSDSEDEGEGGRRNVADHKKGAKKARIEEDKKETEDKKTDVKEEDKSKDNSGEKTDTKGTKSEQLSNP
SMILES,inhibition of growth at 10 µM (HCT-116),inhibition of growth at 10 µM (HT-29),inhibition of growth at 10 µM (K562),inhibition in vitro at 10 µM (KG-1),inhibition of growth at 10 µM (A498 [1]),inhibition of growth at 10 µM (CAKI-1 [2]),IC50 (A498 [3]),IC50 (CAKI-1 [4]),IC50 (Histone deacetylase 1),IC50 (Histone deacetylase 2),IC50 (Histone deacetylase 3),IC50 [5],IC50 (Histone deacetylase 8),IC50 (Focal adhesion kinase 1)
C=CCn1c(SCCCCCC(=O)NO)nnc1-c1ccncc1,2.07%,41.3%,16.1%,5.91%,11.1%,8.62%,76.4 µM,89.4 µM,> 300 µM,11.7 µM,222 µM,288 µM,11.1 µM,0.189 µM
CCn1c(SCCCCCC(=O)Nc2ccccc2N)nnc1-c1ccncc1,6.35%,18.6%,10.4%,3.64%,22.3%,8.91%,77.6 µM,98.3 µM,> 300 µM,27.1 µM,> 300 µM,> 300 µM,198 µM,0.141 µM
Cn1c(SCc2ccc(C(=O)Nc3ccccc3N)cc2)nnc1-c1ccncc1,18%,47.9%,54.1%,24.1%,55.6%,75.2%,9.34 µM,6.97 µM,7.64 µM,13 µM,71.1 µM,11 µM,7.85 µM,0.0531 µM
C=CCn1c(SCc2ccc(C(=O)Nc3ccccc3N)cc2)nnc1-c1ccncc1,80.5%,70.7%,90.1%,87.5%,97.1%,94.8%,1.42 µM,1.6 µM,11.8 µM,1.28 µM,42.1 µM,9.96 µM,22.5 µM,0.0156 µM
Cn1c(SCCCCCC(=O)O)nnc1-c1ccncc1,20.1%,34.2%,18.2%,55.9%,45.3%,34.7%,12.3 µM,16.5 µM,8.93 µM,7.36 µM,84.6 µM,78.4 µM,12 µM,0.0503 µM
Cn1c(SCc2ccc(C(=O)NO)cc2)nnc1-c1ccncc1,,54%,16%,72.1%,31.8%,48.2%,20.9 µM,11 µM,14.2 µM,4.35 µM,56.4 µM,14.4 µM,29.8 µM,0.0643 µM
Nc1ccccc1NC(=O)CCCCCSc1nnc(-c2ccncc2)n1-c1ccccc1,24.5%,9.64%,15.1%,34.9%,4.67%,1.65%,342 µM,215 µM,256 µM,38.7 µM,> 300 µM,159 µM,> 300 µM,0.312 µM
Nc1ccccc1NC(=O)c1ccc(CSc2nnc(-c3ccncc3)n2-c2ccccc2)cc1,45.4%,37.9%,19.6%,47.3%,72.5%,66.9%,6.19 µM,8.35 µM,22.1 µM,8.39 µM,113 µM,9.63 µM,5.32 µM,0.0961 µM
C=CCn1c(SCCCCCC(=O)O)nnc1-c1ccncc1,16.2%,21.2%,2.95%,15.4%,11.4%,3.25%,85.3 µM,164 µM,98.2 µM,10.1 µM,246 µM,> 300 µM,> 300 µM,0.124 µM
O=C(O)CCCCCSc1nnc(-c2ccncc2)n1-c1ccccc1,78.5%,80.5%,72.7%,67.2%,89.3%,94.8%,2.35 µM,1.89 µM,8.95 µM,0.64 µM,21.1 µM,10.9 µM,11.1 µM,0.0361 µM
O=C(CCCCCSc1nnc(-c2ccncc2)n1-c1ccccc1)NO,3.56%,1.09%,8.34%,11.2%,4.36%,,174 µM,92.4 µM,> 300 µM,32.4 µM,> 300 µM,246 µM,> 300 µM,0.425 µM
CCCC(CCC)C(=O)O [VALPROIC ACID],,,,,,,2140 µM,2830 µM,84.2 µM,,,215 µM,,
CCn1c(SCCCCCC(=O)O)nnc1-c1ccncc1,2.15%,9.34%,1.58%,7.34%,4.13%,1.06%,125 µM,,184 µM,26.4 µM,156 µM,> 300 µM,> 300 µM,0.0762 µM
CNC(=O)c1ccccc1Nc1nc(Nc2ccc(N3CCOCC3)cc2OC)ncc1Cl,,,,,,,0.81 µM,1.05 µM,,,,,,
